How the values were obtained:
[1] = target: T1, Ornithine decarboxylase (Rattus norvegicus) (UniProt P09057); experiment: The compound was tested for the inhibitory activity against L-orinithine carboxylase in ventral prostate of the rat at dose 25 mg/kg, ip); type: functional, organism-based; set-up: dose 25 mg/kg; scale not given: the % may be the effect or the level left; conditions: Prostate gland
T1 sequence (whole entry): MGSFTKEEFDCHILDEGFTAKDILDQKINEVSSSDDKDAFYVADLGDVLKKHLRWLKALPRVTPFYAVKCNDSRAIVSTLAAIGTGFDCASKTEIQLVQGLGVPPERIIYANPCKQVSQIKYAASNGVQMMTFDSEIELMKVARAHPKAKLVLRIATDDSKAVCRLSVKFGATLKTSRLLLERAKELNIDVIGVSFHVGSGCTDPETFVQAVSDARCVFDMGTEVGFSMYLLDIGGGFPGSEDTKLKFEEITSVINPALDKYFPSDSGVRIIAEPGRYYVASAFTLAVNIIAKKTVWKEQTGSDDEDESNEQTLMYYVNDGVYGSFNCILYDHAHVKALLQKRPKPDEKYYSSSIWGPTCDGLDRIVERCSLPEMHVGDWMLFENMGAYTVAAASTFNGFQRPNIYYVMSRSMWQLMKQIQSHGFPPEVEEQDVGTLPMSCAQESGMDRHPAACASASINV
Method in brief: (§1)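 Male Sprague–Dawley rats (200–220 g), fed ad libitum, 12 h light/dark. Single ip dose in 0.9% saline; saline-injected controls. Killed by decapitation 5 h later at a fixed time of day. Ventral prostate, testis and thymus homogenized; ODC activity measured as CO2 release and expressed as % of control. Mean ± SEM of five animals; Student's t test.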

[2] = target: T1, Ornithine decarboxylase (Rattus norvegicus); experiment: The compound was tested for the inhibitory activity against L-orinithine carboxylase in ventral prostate of the rat at dose 50 mg/kg, ip); type: functional, organism-based; set-up: dose 50 mg/kg; scale not given: the % may be the effect or the level left; conditions: Prostate gland; method in brief: as §1
[3] = target: T1, Ornithine decarboxylase (Rattus norvegicus); experiment: The compound was tested for the inhibitory activity against L-orinithine carboxylase in ventral prostate of the rat at dose 12.5 mg/kg, ip); type: functional, organism-based; set-up: dose 12.5 mg/kg; scale not given: the % may be the effect or the level left; conditions: Prostate gland; method in brief: as §1
[4] = target: T1, Ornithine decarboxylase (Rattus norvegicus); experiment: The compound was tested for the inhibitory activity against L-orinithine carboxylase in rat testis. dose 200 mg/kg, ip); type: functional, organism-based; set-up: dose 200 mg/kg; scale not given: the % may be the effect or the level left; conditions: at 200 mg/kg; method in brief: as §1
[5] = target: T1, Ornithine decarboxylase (Rattus norvegicus); experiment: The compound was tested for the inhibitory activity against L-orinithine carboxylase in rat thymus. dose 200 mg/kg, ip); type: functional, organism-based; set-up: dose 200 mg/kg; scale not given: the % may be the effect or the level left; conditions: at 200 mg/kg; method in brief: as §1
[6] = target: T1, Ornithine decarboxylase (Rattus norvegicus); experiment: The compound was tested for the inhibitory activity against L-orinithine carboxylase in ventral prostate of the rat dose 200 mg/kg, ip); type: functional, organism-based; set-up: dose 200 mg/kg; scale not given: the % may be the effect or the level left; conditions: Prostate gland; at 200 mg/kg; method in brief: as §1
[7] = target: T1, Ornithine decarboxylase (Rattus norvegicus); experiment: The compound was tested for the inhibitory activity against L-orinithine carboxylase inventral prostate of the rat at dose 100 mg/kg, ip); type: functional, organism-based; set-up: dose 100 mg/kg; scale not given: the % may be the effect or the level left; conditions: Prostate gland; method in brief: as §1
[8] = target: T1, Ornithine decarboxylase (Rattus norvegicus); experiment: Effect on the time of half-inactivation of ornithine decarboxylase at 10 uM concentration; type: functional
Method in brief: (§2)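 Rat liver ODC from thioacetamide-treated rats (150 mg/kg, 18 h before sacrifice), purified about tenfold by acid treatment at pH 4.6. Enzyme preincubated at 37 °C in 30 mM sodium phosphate pH 7.1 with 5 mM dithiothreitol, 0.1 mM pyridoxal phosphate, inhibitor and 1 mM effector where listed. Half-inactivation time derived from pseudo-first-order loss.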

[9] = target: T1, Ornithine decarboxylase (Rattus norvegicus); experiment: Effect on the time of half-inactivation of ornithine decarboxylase in the presence of 10 uM concentration + 1 mM D-2-methylornithine; type: functional; method in brief: as §2
[10] = target: T1, Ornithine decarboxylase (Rattus norvegicus); experiment: Effect on the time of half-inactivation of ornithine decarboxylase in the presence of 10 uM concentration + 1 mM L-2-methylornithine; type: functional; method in brief: as §2
[11] = target: T1, Ornithine decarboxylase (Rattus norvegicus); experiment: Effect on the time of half-inactivation of ornithine decarboxylase in the presence of 10 uM concentration + 1 mM L-ornithine; type: functional; method in brief: as §2

C#CC(N)(CCCN)C(=O)O (stereo unspecified)
Control [1]: 56% | Control [2]: 40% | Control [3]: 59% | Control [4]: 80% | Control [5]: 54% | Control [6]: 18% | Control [7]: 19% | Time of half inactivation [8]: 18 min | Time of half inactivation [9]: 26 min | Time of half inactivation [10]: 270 min | Time of half inactivation [11]: 81 min
